# Experimental data as given in ChEMBL document CHEMBL5724801, “EUbOPEN Chemogenomics Library - Multiplex” (2024).
# “And” between values parts separate entries of the source, which are not always exact repeats. Identical values can stand only once.
# System: U2OS
# Assay: Multiplex assay against U2OS
# Assay type: toxicity, cell-based
# Settings: human
# Summary of the method: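 Tubulin, mitochondrial-mass and membrane-permeability phenotypes are per cents of healthy-nucleus cells. Cells were gated by CellPathfinder machine learning into Hoechst high-intensity objects or normal cells, normal cells into healthy, pyknosed or fragmented nuclei, and pyknosed cells into mitotic or apoptotic. Before that, live cells stained at seeding with Hoechst33342, BioTracker Green Microtubule Cytoskeleton Dye, MitoTracker Red and Annexin V Alexa Fluor 680 were imaged on a CQ1 microscope at 37°C and 5% CO2 after compound addition.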
# [1] = 12 h, 1 µM, compound concentration 1 uM
# [2] = 12 h, 10 µM, compound concentration 10 uM
# [3] = 24 h, 1 µM, compound concentration 1 uM
# [4] = 24 h, 10 µM, compound concentration 10 uM
# [5] = 48 h, 1 µM, compound concentration 1 uM
# [6] = 48 h, 10 µM, compound concentration 10 uM
compound,measurement,setting,value
CC(C)(c1ccc(O)cc1)c1ccc(O)cc1 [BISPHENOL A],Population Apoptotic (%),[1],38.24% and 39.39%
same,Population Fragmented Nuclei (%),[1],2.9% and 4.3%
same,Population Healthy Nuclei (%),[1],88.13% and 77.96%
same,Population Hoechst High Intensity Objects (%),[1],0%
same,Population Membrane Permeable-Phenotype (%),[1],0.3% and 2.76%
same,Population Mitochondria Different-Phenotype (%),[1],0.3% and 6.21%
same,Population Mitotic Cells (%),[1],61.76% and 60.61%
same,Population Normal (%),[1],100%
same,Population Pyknosed Nuclei (%),[1],8.97% and 17.74%
same,Population Tubulin-Different-Phenotype (%),[1],0.9% and 0.69%
same,Total Cell Count,[1],379 and 186
same,Population Apoptotic (%),[2],50% and 47.62%
same,Population Fragmented Nuclei (%),[2],2.17% and 6.45%
same,Population Healthy Nuclei (%),[2],87.31% and 80%
same,Population Hoechst High Intensity Objects (%),[2],0%
same,Population Membrane Permeable-Phenotype (%),[2],0.71% and 4.03%
same,Population Mitochondria Different-Phenotype (%),[2],0.35% and 6.45%
same,Population Mitotic Cells (%),[2],50% and 52.38%
same,Population Normal (%),[2],100%
same,Population Pyknosed Nuclei (%),[2],10.53% and 13.55%
same,Population Tubulin-Different-Phenotype (%),[2],1.42% and 0%
same,Total Cell Count,[2],323 and 155
same,Population Apoptotic (%),[3],49.02% and 57.14%
same,Population Fragmented Nuclei (%),[3],2% and 2.2%
same,Population Healthy Nuclei (%),[3],87.82% and 85.46%
same,Population Hoechst High Intensity Objects (%),[3],0%
same,Population Membrane Permeable-Phenotype (%),[3],1.59% and 3.61%
same,Population Mitochondria Different-Phenotype (%),[3],0% and 5.67%
same,Population Mitotic Cells (%),[3],50.98% and 42.86%
same,Population Normal (%),[3],100%
same,Population Pyknosed Nuclei (%),[3],10.18% and 12.33%
same,Population Tubulin-Different-Phenotype (%),[3],0.68% and 0%
same,Total Cell Count,[3],501 and 227
same,Population Apoptotic (%),[4],38.3% and 22.58%
same,Population Fragmented Nuclei (%),[4],2.34% and 3.03%
same,Population Healthy Nuclei (%),[4],86.68% and 81.31%
same,Population Hoechst High Intensity Objects (%),[4],0%
same,Population Membrane Permeable-Phenotype (%),[4],0.54% and 5.59%
same,Population Mitochondria Different-Phenotype (%),[4],0.81% and 6.21%
same,Population Mitotic Cells (%),[4],61.7% and 77.42%
same,Population Normal (%),[4],100%
same,Population Pyknosed Nuclei (%),[4],10.98% and 15.66%
same,Population Tubulin-Different-Phenotype (%),[4],0.54% and 0.62%
same,Total Cell Count,[4],428 and 198
same,Population Apoptotic (%),[5],38.64% and 58.54%
same,Population Fragmented Nuclei (%),[5],3.22% and 4.97%
same,Population Healthy Nuclei (%),[5],87.66% and 84.29%
same,Population Hoechst High Intensity Objects (%),[5],0%
same,Population Membrane Permeable-Phenotype (%),[5],0.36% and 2.17%
same,Population Mitochondria Different-Phenotype (%),[5],0.24% and 4.66%
same,Population Mitotic Cells (%),[5],61.36% and 41.46%
same,Population Normal (%),[5],100%
same,Population Pyknosed Nuclei (%),[5],9.13% and 10.73%
same,Population Tubulin-Different-Phenotype (%),[5],0.47% and 0%
same,Total Cell Count,[5],964 and 382
same,Population Apoptotic (%),[6],36.49% and 60%
same,Population Fragmented Nuclei (%),[6],2.4% and 2.31%
same,Population Healthy Nuclei (%),[6],88.73% and 86.13%
same,Population Hoechst High Intensity Objects (%),[6],0%
same,Population Membrane Permeable-Phenotype (%),[6],1.22% and 3.02%
same,Population Mitochondria Different-Phenotype (%),[6],0.27% and 2.68%
same,Population Mitotic Cells (%),[6],63.51% and 40%
same,Population Normal (%),[6],100%
same,Population Pyknosed Nuclei (%),[6],8.87% and 11.56%
same,Population Tubulin-Different-Phenotype (%),[6],0.68% and 1.34%
same,Total Cell Count,[6],834 and 346
O=C(O)CCC/C=C\CC1C(O)CC(O)C1/C=C/C(O)COc1cccc(Cl)c1 (stereo not drawn) [CLOPROSTENOL],Population Apoptotic (%),[1],77% and 75%
same,Population Fragmented Nuclei (%),[1],30% and 11%
same,Population Healthy Nuclei (%),[1],60% and 82%
same,Population Hoechst High Intensity Objects (%),[1],3% and 0%
same,Population Membrane Permeable-Phenotype (%),[1],2% and 6%
same,Population Mitochondria Different-Phenotype (%),[1],0% and 3%
same,Population Mitotic Cells (%),[1],22% and 25%
same,Population Normal (%),[1],96% and 100%
same,Population Pyknosed Nuclei (%),[1],9% and 6%
same,Population Tubulin-Different-Phenotype (%),[1],1% and 2%
same,Total Cell Count,[1],201 and 129
same,Population Apoptotic (%),[2],92% and 45%
same,Population Healthy Nuclei (%),[2],60% and 81%
same,Population Hoechst High Intensity Objects (%),[2],2% and 0%
same,Population Membrane Permeable-Phenotype (%),[2],8% and 9%
same,Population Mitochondria Different-Phenotype (%),[2],1% and 6%
same,Population Normal (%),[2],97% and 100%
same,Population Pyknosed Nuclei (%),[2],10% and 8%
same,Population Tubulin-Different-Phenotype (%),[2],3%
same,Total Cell Count,[2],272 and 131
same,Population Apoptotic (%),[3],81% and 75%
same,Population Fragmented Nuclei (%),[3],24% and 15%
same,Population Healthy Nuclei (%),[3],63% and 77%
same,Population Hoechst High Intensity Objects (%),[3],1% and 0%
same,Population Membrane Permeable-Phenotype (%),[3],4% and 6%
same,Population Mitochondria Different-Phenotype (%),[3],2%
same,Population Mitotic Cells (%),[3],18% and 25%
same,Population Normal (%),[3],98% and 100%
same,Population Pyknosed Nuclei (%),[3],11% and 7%
same,Population Tubulin-Different-Phenotype (%),[3],2% and 4%
same,Total Cell Count,[3],237 and 157
same,Population Apoptotic (%),[4],90% and 70%
same,Population Fragmented Nuclei (%),[4],23% and 11%
same,Population Healthy Nuclei (%),[4],66% and 82%
same,Population Hoechst High Intensity Objects (%),[4],2% and 0%
same,Population Membrane Permeable-Phenotype (%),[4],7% and 11%
same,Population Mitochondria Different-Phenotype (%),[4],2% and 4%
same,Population Mitotic Cells (%),[4],10% and 30%
same,Population Normal (%),[4],97% and 100%
same,Population Pyknosed Nuclei (%),[4],10% and 5%
same,Population Tubulin-Different-Phenotype (%),[4],3% and 4%
same,Total Cell Count,[4],306 and 177
same,Population Apoptotic (%),[5],89% and 81%
same,Population Fragmented Nuclei (%),[5],20% and 11%
same,Population Healthy Nuclei (%),[5],70% and 81%
same,Population Hoechst High Intensity Objects (%),[5],1% and 0%
same,Population Membrane Permeable-Phenotype (%),[5],2% and 6%
same,Population Mitochondria Different-Phenotype (%),[5],1% and 3%
same,Population Mitotic Cells (%),[5],10% and 18%
same,Population Normal (%),[5],98% and 99%
same,Population Pyknosed Nuclei (%),[5],8% and 7%
same,Population Tubulin-Different-Phenotype (%),[5],0% and 2%
same,Total Cell Count,[5],344 and 229
same,Population Apoptotic (%),[6],91% and 84%
same,Population Fragmented Nuclei (%),[6],18% and 12%
same,Population Healthy Nuclei (%),[6],67% and 82%
same,Population Hoechst High Intensity Objects (%),[6],3% and 2%
same,Population Membrane Permeable-Phenotype (%),[6],6% and 10%
same,Population Mitochondria Different-Phenotype (%),[6],1% and 2%
same,Population Mitotic Cells (%),[6],8% and 15%
same,Population Normal (%),[6],96% and 97%
same,Population Pyknosed Nuclei (%),[6],14% and 5%
same,Population Tubulin-Different-Phenotype (%),[6],4%
same,Total Cell Count,[6],396 and 246
Cc1cc(C(C#N)c2ccc(Cl)cc2)c(Cl)cc1NC(=O)c1cc(I)cc(I)c1O (stereo not drawn) [CLOSANTEL],Population Apoptotic (%),[1],40% and 50%
same,Population Fragmented Nuclei (%),[1],1.13% and 2.08%
same,Population Healthy Nuclei (%),[1],90.4% and 86.81%
same,Population Hoechst High Intensity Objects (%),[1],0.19% and 0%
same,Population Membrane Permeable-Phenotype (%),[1],0.62% and 4.8%
same,Population Mitochondria Different-Phenotype (%),[1],0.42% and 3.2%
same,Population Mitotic Cells (%),[1],60% and 50%
same,Population Normal (%),[1],99.81% and 100%
same,Population Pyknosed Nuclei (%),[1],8.47% and 11.11%
same,Population Tubulin-Different-Phenotype (%),[1],1.46% and 0.8%
same,Population Apoptotic (%),[2],37.5% and 50%
same,Population Fragmented Nuclei (%),[2],1.14% and 4.88%
same,Population Healthy Nuclei (%),[2],93.39% and 81.71%
same,Population Hoechst High Intensity Objects (%),[2],0%
same,Population Membrane Permeable-Phenotype (%),[2],0.98% and 2.99%
same,Population Mitochondria Different-Phenotype (%),[2],0.49% and 8.96%
same,Population Mitotic Cells (%),[2],62.5% and 50%
same,Population Normal (%),[2],100%
same,Population Pyknosed Nuclei (%),[2],5.47% and 13.41%
same,Population Tubulin-Different-Phenotype (%),[2],0.73% and 2.24%
same,Total Cell Count,[2],439 and 164
same,Population Apoptotic (%),[3],40% and 43.75%
same,Population Fragmented Nuclei (%),[3],1.65% and 4.19%
same,Population Healthy Nuclei (%),[3],90.1% and 86.23%
same,Population Hoechst High Intensity Objects (%),[3],0%
same,Population Membrane Permeable-Phenotype (%),[3],0.61% and 5.56%
same,Population Mitochondria Different-Phenotype (%),[3],0.46% and 6.25%
same,Population Mitotic Cells (%),[3],60% and 56.25%
same,Population Normal (%),[3],100%
same,Population Pyknosed Nuclei (%),[3],8.25% and 9.58%
same,Population Tubulin-Different-Phenotype (%),[3],0.46% and 1.39%
same,Population Apoptotic (%),[4],33.33% and 40%
same,Population Fragmented Nuclei (%),[4],1.76% and 4.91%
same,Population Healthy Nuclei (%),[4],88.75% and 83.93%
same,Population Hoechst High Intensity Objects (%),[4],0%
same,Population Membrane Permeable-Phenotype (%),[4],0% and 2.66%
same,Population Mitochondria Different-Phenotype (%),[4],0% and 4.26%
same,Population Mitotic Cells (%),[4],66.67% and 60%
same,Population Normal (%),[4],100%
same,Population Pyknosed Nuclei (%),[4],9.49% and 11.16%
same,Population Tubulin-Different-Phenotype (%),[4],0.4% and 1.06%
same,Total Cell Count,[4],569 and 224
same,Population Apoptotic (%),[5],45.67% and 45.95%
same,Population Fragmented Nuclei (%),[5],3.15% and 4.35%
same,Population Healthy Nuclei (%),[5],87.31% and 83.28%
same,Population Hoechst High Intensity Objects (%),[5],0%
same,Population Membrane Permeable-Phenotype (%),[5],0.6% and 2.01%
same,Population Mitochondria Different-Phenotype (%),[5],0% and 6.02%
same,Population Mitotic Cells (%),[5],54.33% and 54.05%
same,Population Normal (%),[5],100%
same,Population Pyknosed Nuclei (%),[5],9.53% and 12.37%
same,Population Tubulin-Different-Phenotype (%),[5],0.77% and 0%
same,Population Apoptotic (%),[6],36.05% and 34.09%
same,Population Fragmented Nuclei (%),[6],2.74% and 3.02%
same,Population Healthy Nuclei (%),[6],89.14% and 85.93%
same,Population Hoechst High Intensity Objects (%),[6],0.09% and 0%
same,Population Membrane Permeable-Phenotype (%),[6],0.42% and 1.17%
same,Population Mitochondria Different-Phenotype (%),[6],0.11% and 4.97%
same,Population Mitotic Cells (%),[6],63.95% and 65.91%
same,Population Normal (%),[6],99.91% and 100%
same,Population Pyknosed Nuclei (%),[6],8.12% and 11.06%
same,Population Tubulin-Different-Phenotype (%),[6],0.32% and 0.88%
same,Total Cell Count,[6],1060 and 398
